Screening results (PubChem BioAssay)
The list is not random: actives were taken first. Their share in the collection is about 1.8%.
HNF4A DNA FP = change in binding of human HNF4 alpha to DNA. P41235. HNF4a-FITC DNA binding, fluorescence polarization, 1 h. activity change, % at 10 µM. hit rate 0.3% among 360,000; in the data active = activity change above about 30%, passing the limit was not always enough
Rpn11 inh = inhibitors of human proteasome Rpn11; human 26S proteasome, Ub4-pepOG fluorescence polarization; 20S core pre-blocked with epoxomicin; hit rate 0.59% among 360,000; calls only at 20 µM; AID 588493; O00487;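 active = inhibition at 20 µM, scaled to each plate's controls, above about 33%, limit read from the data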
SENP1 FRET inh = blocks the human SENP1 SUMO protease catalytic domain; inhibition, % at 10 µM; hit rate 0.21% among 360,000; AID 624204; recombinant SENP1 catalytic domain, CyPet-SUMO1-YPet FRET cleavage; Q9P0U3;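 active = inhibition at least 30% at 10 µM, raw YFP signal under a set limit, fluorescence ratio 0.5 to 1.5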;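 also: 0% = enzyme with DMSO and 100% = no enzyme wells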
Target sequence (Q9P0U3 419-644 limits assumed): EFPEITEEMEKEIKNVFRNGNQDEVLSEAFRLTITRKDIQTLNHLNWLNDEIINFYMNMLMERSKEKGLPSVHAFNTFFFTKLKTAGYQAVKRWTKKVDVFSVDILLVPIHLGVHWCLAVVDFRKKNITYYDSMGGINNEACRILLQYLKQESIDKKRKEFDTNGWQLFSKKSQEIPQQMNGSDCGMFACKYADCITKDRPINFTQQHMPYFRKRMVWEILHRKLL
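material = recombinant human SENP1 catalytic domain, His6-tagged | quantity = 20 pM enzyme | reagent = 25 nM SUMO1 FRET substrate | compound dosing = 10 µM single point, 0.5% DMSO | timing = 50 min enzyme reaction, room temperature, light-protected | detection = FRET, CFP and YFP emission | control set = no-enzyme low, enzyme-DMSO high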
TPT1 inh = blocks Candida albicans tRNA 2'-phosphotransferase. recombinant caTPT1, FP RNA substrate dephosphorylation. inhibition, % at 5 µM. hit rate 0.81% among 300,000. AID 1962;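 active = inhibition above the mean of all tested compounds plus 3 SD, set per screening campaign, cut at about 24% in these data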;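 also: plate controls were DMSO alone for no effect and ferristatin control at 100 nM for full effect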
CSN inh = CSN deneddylation inhibition; Q92905; Purified CSN, SCF-Nedd8-OG deneddylation, fluorescence polarization; inhibition, % at 12.5 µM; hit rate 0.38% among 360,000;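 active = pattern-corrected inhibition above about 35%, with an unprinted fluorescence ratio check between 0.5 and 1.5, limit read from the data, passing the limit was not always enough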;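 also: 0% = enzyme with substrate and 100% = substrate without enzyme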
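Test system: Human Csn5 produced in HEK293T cells | Compound: 12.5 µM single point | Times: 90 min, room temperature | Signal: Fluorescence polarization readout | Read-out basis: % inhibition of substrate cleavage by Csn5 | Controls: no-enzyme wells high, enzyme-with-substrate wells low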
UBC9 SUMO inh = inhibitors of human SUMOylation (UBC9). P63279. AID 2006. inhibition, % at 35 µM. HTRF SUMOylation assay, SAE1/SAE2 + UBC9, in vitro. hit rate 0.36% among 290,000; in the data active = inhibition above about 50%, passing the limit was not always enough
caTPT1 confirm = TPT1 (C. albicans) inhibition, confirmation; recombinant caTPT1, fluorescence polarization, RNase T1 coupled; inhibition, % at 5 µM; hit rate 74% among 2,400; shares compounds with TPT1 inh;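 active = inhibition above the primary screen limit, the mean inhibition of all tested compounds plus 3 SD, cut at about 25% in these data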
RNase T1 inh = counter-screen for TPT1 inhibitors: inhibitors of Aspergillus oryzae RNase T1 | inhibition, % at 5 µM | hit rate 83% among 2,400 | RNase T1 cleavage, fluorescence polarization, 1536-well | shares compounds with TPT1 inh;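 active = inhibition above the solvent-only control well mean plus 3 SD, limit set per screening run, cut at about 23% in these data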;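 also: plate controls were DMSO wells with enzyme for no effect and wells without RNase T1 for full effect; inhibitors block cleavage so intact labeled substrate keeps polarization high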
Target sequence (P00651 whole entry, looked up): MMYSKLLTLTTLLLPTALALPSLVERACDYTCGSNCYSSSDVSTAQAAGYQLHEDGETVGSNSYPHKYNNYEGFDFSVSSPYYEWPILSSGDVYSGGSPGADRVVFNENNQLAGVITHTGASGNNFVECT
* = called active by the depositor.

For NC(=O)N/N=C/c1c(O)ccc2oc3c(c12)CCCC3 the results were HNF4A DNA FP -4.8, Rpn11 inh inactive, SENP1 FRET inh 1.3, TPT1 inh 0.8, CSN inh -1.8 and UBC9 SUMO inh 16.9.
`CCC(C)N1CCNCC1` (stereo not given) gave HNF4A DNA FP -4.4, Rpn11 inh inactive, SENP1 FRET inh 2.3, TPT1 inh 33.2*, CSN inh -1.8, UBC9 SUMO inh 6.3, caTPT1 confirm -1.3 and RNase T1 inh 4.4.
COc1ccc(Br)cc1S(=O)(=O)N(CC(=O)N1CCOCC1)c1ccccc1 was read as HNF4A DNA FP -2.1, Rpn11 inh inactive, SENP1 FRET inh 0.9, TPT1 inh 43.4*, CSN inh 3.0, UBC9 SUMO inh -22.7, caTPT1 confirm 5.9 and RNase T1 inh 9.8.
For O=C(C1=NN(c2ccccc2)C2C(=O)N(c3cccc(Cl)c3)C(=O)C12)c1ccccc1 (stereo not given) the results were HNF4A DNA FP 9.6, Rpn11 inh inactive, SENP1 FRET inh -25.6, TPT1 inh 33.4*, CSN inh 5.6, UBC9 SUMO inh 8.5, caTPT1 confirm 36.6* and RNase T1 inh 51.3*.
For O=C(O)c1ccc(/C=C/c2ccc3cccc(O)c3n2)cc1 the results were HNF4A DNA FP -6.1, Rpn11 inh inactive, SENP1 FRET inh 1.4, CSN inh 19.9 and UBC9 SUMO inh 5.1.
`CCOC(=O)C1=C(C)N=c2s/c(=C\c3cccn3C)c(=O)n2C1c1cccc(OC)c1OC` (stereo not given) gave HNF4A DNA FP 84.5*, SENP1 FRET inh -24.4, TPT1 inh 82.3*, CSN inh 46.4*, UBC9 SUMO inh -17.4, caTPT1 confirm 138.9* and RNase T1 inh 137.1*.
For CCN(CC)S(=O)(=O)c1cccc(-c2nnc(SCC(=O)NC3CCCC3)n2N)c1 the results were HNF4A DNA FP 4.0, Rpn11 inh inactive, SENP1 FRET inh 1.1, TPT1 inh 0.0, CSN inh -1.8 and UBC9 SUMO inh 9.8.
Screening COc1ccc(C2Nc3cccc4cccc(c34)N2)cc1Br returned HNF4A DNA FP -3.2, Rpn11 inh inactive, SENP1 FRET inh 2.9, TPT1 inh 1.1, CSN inh -8.9 and UBC9 SUMO inh -1.4.
For O=c1cc(-c2ccc(O)c(O)c2)oc2cc(O)c([C@@H]3O[C@H](CO)[C@@H](O)[C@H](O)[C@H]3O)c(O)c12 the results were HNF4A DNA FP -1.7, Rpn11 inh inactive, SENP1 FRET inh 15.4 and CSN inh -4.1.
For NC1=C(c2ccccc2)C(=O)NC1=O the results were HNF4A DNA FP 1.6, Rpn11 inh inactive, SENP1 FRET inh 3.9, TPT1 inh 2.7, CSN inh -3.3 and UBC9 SUMO inh -0.3.
Screening CCOc1ccc2nc(SCC(=O)NNC(=O)c3ccco3)c(C)cc2c1 returned HNF4A DNA FP 4.7, Rpn11 inh inactive, SENP1 FRET inh 1.7, TPT1 inh 0.9, CSN inh 0.3 and UBC9 SUMO inh -0.3.
Cc1c(Cc2ccccc2)sc(/N=C/c2ccc3ccccc3c2)c1C(N)=O was read as HNF4A DNA FP 12.7, Rpn11 inh inactive, SENP1 FRET inh -29.4, TPT1 inh 55.6*, CSN inh -1.5, UBC9 SUMO inh 7.5, caTPT1 confirm 7.6 and RNase T1 inh 13.1.
CCOC(=O)c1sc2nc(C)nc(SCC(=O)N(C)C3CCS(=O)(=O)C3)c2c1C (stereo not given) was read as HNF4A DNA FP 5.7, Rpn11 inh inactive, SENP1 FRET inh -6.4, TPT1 inh 7.5, CSN inh 9.6 and UBC9 SUMO inh 12.7.
CC(C)n1cc2c(N)ncnc2n1 was read as HNF4A DNA FP -3.1, Rpn11 inh inactive, SENP1 FRET inh -0.7 and CSN inh 6.3.
